Data reported in ChEMBL document CHEMBL3259663, “3-Amido-3-aryl-piperidines: A Novel Class of Potent, Selective, and Orally Active GlyT1 Inhibitors” (ACS Med Chem Lett, 2014).

Assays:
[1] = molecular target: T1, Sodium- and chloride-dependent glycine transporter 1 (Homo sapiens, UniProt P48067); experiment: Inhibition of human GlyT1 expressed in cells assessed as [3H]glycine uptake; assay type: cell-based
T1 sequence (P48067 whole entry): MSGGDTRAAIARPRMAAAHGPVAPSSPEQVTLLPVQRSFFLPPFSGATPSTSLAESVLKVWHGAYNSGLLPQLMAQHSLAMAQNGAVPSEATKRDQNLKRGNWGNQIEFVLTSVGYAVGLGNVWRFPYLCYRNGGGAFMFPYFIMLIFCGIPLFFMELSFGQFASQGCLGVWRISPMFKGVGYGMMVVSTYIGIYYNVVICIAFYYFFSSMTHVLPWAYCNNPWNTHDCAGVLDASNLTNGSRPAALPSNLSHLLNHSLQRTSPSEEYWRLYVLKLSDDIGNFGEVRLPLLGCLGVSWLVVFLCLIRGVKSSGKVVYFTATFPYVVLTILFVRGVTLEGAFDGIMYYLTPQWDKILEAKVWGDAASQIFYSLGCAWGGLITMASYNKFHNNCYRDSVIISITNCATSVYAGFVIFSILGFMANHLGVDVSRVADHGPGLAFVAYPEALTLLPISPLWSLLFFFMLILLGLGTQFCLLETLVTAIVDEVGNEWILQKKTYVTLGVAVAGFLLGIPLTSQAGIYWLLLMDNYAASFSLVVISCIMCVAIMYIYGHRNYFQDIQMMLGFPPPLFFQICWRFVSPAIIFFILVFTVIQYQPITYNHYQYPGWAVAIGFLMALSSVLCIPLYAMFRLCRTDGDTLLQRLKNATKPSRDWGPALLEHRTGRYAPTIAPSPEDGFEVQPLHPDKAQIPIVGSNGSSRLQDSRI
Summary of the method: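 [³H]-glycine uptake inhibition in cells transfected with human GlyT1. EC₅₀ values are the average of at least two independent experiments.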

[2] = molecular target: T1, Sodium- and chloride-dependent glycine transporter 1; experiment: Inhibition of GlyT1 (unknown origin)

SMILES	EC50 [1]	IC50 [2]
COc1cc(C(F)(F)F)cc(SC)c1C(=O)NC1(c2cccc(F)c2)CCCN(C)C1 (racemic)	48 nM	
COc1cccc(C2(NC(=O)c3c(OC)cc(C(F)(F)F)cc3SC)CCCN(C)C2)c1 (racemic)	110 nM	
COc1cc(C(F)(F)F)cc(SC)c1C(=O)NC1(c2ccncc2)CCCN(C)C1 (racemic)	60 nM	
COc1cc(C(F)(F)F)cc(C(F)(F)F)c1C(=O)NC1(c2ccccc2)CCCN(C(=O)c2ccccc2)C1 (racemic)	> 10000 nM	
COc1cc(C(F)(F)F)cc(C(F)(F)F)c1C(=O)NC1(c2ccccc2)CCCN(C2CCCC2)C1 (racemic)	270 nM	
CN1CCCC(NC(=O)c2ccc(C(F)(F)F)cc2)(c2ccccc2)C1 (racemic)	> 10000 nM	
COc1cc(C(F)(F)F)cc(SC)c1C(=O)NC1(c2ccncn2)CCCN(C)C1 (racemic)	1700 nM	
CN1CCCC(NC(=O)c2ccc(C(F)(F)F)cc2C(F)(F)F)(c2ccccc2)C1 (racemic)	540 nM	
COc1cc(C(F)(F)F)cc(SC)c1C(=O)NC1(c2ncccn2)CCCN(C)C1 (racemic)	> 10000 nM	
COc1cc(C(F)(F)F)cc(SC)c1C(=O)NC1(c2cnccn2)CCCN(C)C1 (racemic)	1670 nM	
CN1CCCC(NC(=O)c2ccc(C(F)(F)F)cc2Br)(c2ccccc2)C1 (racemic)	300 nM	
COc1cc(C(F)(F)F)cc(C(F)(F)F)c1C(=O)NC1(c2ccccc2)CCCN(C(C)C)C1 (racemic)	230 nM	
COc1cc(C(F)(F)F)cc(SC)c1C(=O)N[C@]1(c2ccccc2)CCCN(C)C1	180 nM	
CCN1CCCC(NC(=O)c2c(OC)cc(C(F)(F)F)cc2C(F)(F)F)(c2ccccc2)C1 (racemic)	230 nM	
COc1cc(C(F)(F)F)cc(C(F)(F)F)c1C(=O)NC1(c2ccccc2)CCCN(CC2CC2)C1 (racemic)	380 nM	
COc1cc(C(F)(F)F)cc(C(F)(F)F)c1C(=O)NC1(c2ccccc2)CCCN(Cc2ccccc2)C1 (racemic)	6700 nM	
COc1cc(C(F)(F)F)cc(C(F)(F)F)c1C(=O)NC1(c2ccccc2)CCCN(C)C1 (stereo not given)		140 nM
CSc1cc(C(F)(F)F)ccc1C(=O)NC1(c2ccccc2)CCCN(C)C1 (racemic)	67 nM	

SMILES	EC50 [1]	IC50 [2]
COc1cc(C(F)(F)F)cc(SC)c1C(=O)NC1(c2ccc(C)cc2)CCCN(C)C1 (racemic)	230 nM	
COc1cc(C(F)(F)F)cc(SC)c1C(=O)NC1(c2ccccc2)CCCN(C)C1 (racemic)	24 nM	
COc1cc(C(F)(F)F)cc(SC)c1C(=O)NC1(c2ccc(F)cn2)CCCN(C)C1 (racemic)	180 nM	
COc1cc(C(F)(F)F)cc(SC)c1C(=O)NC1(c2ccc(Cl)cc2)CCCN(C)C1 (racemic)	28 nM	
COc1cc(C(F)(F)F)cc(C(F)(F)F)c1C(=O)NC1(c2ccccc2)CCCN(C(C)=O)C1 (racemic)	> 10000 nM	
COc1cccc(C(F)(F)F)c1C(=O)NC1(c2ccccc2)CCCN(C)C1 (racemic)	1500 nM	
COc1cc(C(F)(F)F)cc(SC)c1C(=O)NC1(c2cccc(Cl)c2)CCCN(C)C1 (racemic)	25 nM	
Cc1cc(C(F)(F)F)ccc1C(=O)NC1(c2ccccc2)CCCN(C)C1 (racemic)	320 nM	
COc1cc(C(F)(F)F)cc(SC)c1C(=O)NC1(c2cccnc2)CCCN(C)C1 (racemic)	54 nM	
CN1CCCC(NC(=O)c2ccc(C(F)(F)F)cc2F)(c2ccccc2)C1 (racemic)	9900 nM	
CN1CCCC(NC(=O)c2ccc(C(F)(F)F)cc2C#N)(c2ccccc2)C1 (racemic)	> 10000 nM	
COc1cc(C(F)(F)F)cc(C(F)(F)F)c1C(=O)NC1(c2ccccc2)CCCN(S(C)(=O)=O)C1 (racemic)	> 10000 nM	
COc1ccc(C2(NC(=O)c3c(OC)cc(C(F)(F)F)cc3SC)CCCN(C)C2)cc1 (racemic)	170 nM	
COc1cc(C(F)(F)F)ccc1C(=O)NC1(c2ccccc2)CCCN(C)C1 (racemic)	4800 nM	
COc1cc(C(F)(F)F)cc(SC)c1C(=O)NC1(c2ccc(F)cc2)CCCN(C)C1 (racemic)	26 nM	
CN1CCCC(NC(=O)c2ccc(Cl)cc2Cl)(c2ccccc2)C1 (racemic)	670 nM	
COc1cc(C(F)(F)F)cc(C(F)(F)F)c1C(=O)NC1(c2ccccc2)CCCNC1 (racemic)	660 nM	
